What was measured:
[1] = In vitro calcium antagonist activity was assessed against calcium induced constriction of potassium-depolarized rat aorta; assay type: functional, tissue-based
Summary of the method: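 Spirally cut rat aortic strips, one end fixed and the other on a force transducer, in modified Krebs-Henseleit with 45 mM K⁺ and no calcium. CaCl2 is added to a final 2 mM Ca²⁺ and the contraction tension is recorded. After draining, refilling and 45 min, the challenge is repeated with the compound in the saline. The concentration giving 50% reduction of the response is recorded.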

[2] = species: Cavia porcellus; assay: Negative inotropy measured as the concentration required to depress contraction in the isolated Langendorff-perfused guinea pig heart by 25%; assay type: functional
Summary of the method: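 Hearts from male guinea pigs were Langendorff-perfused with Krebs-Henseleit solution at 37 °C. Force and rate of contraction were measured with a force transducer attached to the apex.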

[3] = test system: Canis familiaris; assay: Percent decrease in coronary vascular resistance in dogs after intravenous dosage of 1500 ug/kg compound; assay type: functional, Canis lupus familiaris
Summary of the method: (§1)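 Given intravenously to instrumented, anesthetized dogs. Coronary blood flow was measured by hydrogen clearance. Coronary vascular resistance was derived as arterial blood pressure divided by coronary flow.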

[4] = test system: Canis familiaris; assay: Percent decrease in coronary vascular resistance in dogs after intravenous dosage of 450 ug/kg compound; assay type: functional, Canis lupus familiaris; summary of the method: as §1
[5] = test system: Canis familiaris; assay: Percent decrease in coronary vascular resistance in dogs after intravenous dosage of 150 ug/kg compound
[6] = species: Rattus norvegicus; assay: In vitro calcium antagonist activity was assessed against calcium induced constriction of potassium -depolarized rat aorta by 50%
[7] = Compound was tested for the plasma half life in dogs; assay type: functional
[8] = Compound was tested for the volume of distribution in dogs; assay type: functional, organism-based

| Structure (SMILES) | -Log IC50 [1] | -Log IC25 [2] | further results |
| --- | --- | --- | --- |
| CCO/C(O)=C1\C(COCCNC)=NC(C)=C(C(=O)OC)C1c1ccccc1Cl (stereo not given) | 8.5 | 7.5 | Decrease [3]: 78.6%; Decrease [4]: 73.8%; Decrease [5]: 46.2% |
| CCO/C(O)=C1\C(COCCN)=NC(C)=C(C(=O)OC)C1c1cccc(Cl)c1Cl (stereo not given) | 7.9 | 6.6 | – |
| COC(=O)C1=C(C)NC(C)=C(C(=O)OC)C1c1ccccc1[N+](=O)[O-] [NIFEDIPINE] | – | 7.5 | IC50 [6]: 3.98 nM |
| CCO/C(O)=C1\C(COCCN(C)C)=NC(C)=C(C(=O)OC)C1c1ccccc1C(F)(F)F (stereo not given) | 7.4 | 7.6 | – |
| CCO/C(O)=C1\C(COCCN(C)C)=NC(C)=C(C(=O)OC)C1c1ccccc1Cl (stereo not given) | 8.1 | 7.5 | Decrease [3]: 74.7%; Decrease [4]: 68.9%; Decrease [5]: 64.8% |
| CCO/C(O)=C1\C(COCCN(C)C)=NC(C)=C(C(=O)OC)C1c1cccc2ccccc12 (stereo not given) | 7.1 | 7.7 | – |
| CCO/C(O)=C1\C(COCCN2CCNCC2)=NC(C)=C(C(=O)OC)C1c1ccccc1Cl (stereo not given) | 6.8 | 7.4 | – |
| CCOC(=O)C1=C(COCCN)NC(C)=C(C(=O)OC)C1c1ccccc1Cl (stereo in doubt; 19) [AMLODIPINE] | 5.8 | – | – |
| CCOC(=O)C1=C(COCCN)NC(C)=C(C(=O)OC)C1c1ccccc1Cl (stereo in doubt; 17) [AMLODIPINE] | 8.1 | – | Decrease [3]: 76.9%; Decrease [4]: 69.5%; Decrease [5]: 35.4% |
| CCO/C(O)=C1\C(COCCN)=NC(C)=C(C(=O)OC)C1c1ccccc1F (stereo not given) | 7.8 | 6.6 | – |
| COC(=O)C1=C(C)NC(C)=C(C(=O)OCCN(C)Cc2ccccc2)C1c1cccc([N+](=O)[O-])c1 (stereo not given) | – | – | Plasma half life [7]: 17 h; Vd [8]: 3.5 L/kg |
| CCOC(=O)C1=C(COCCN)NC(C)=C(C(=O)OC)C1c1ccccc1Cl (stereo in doubt; 18) [AMLODIPINE] | 8.7 | – | – |
| CCO/C(O)=C1\C(COCCNC)=NC(C)=C(C(=O)OC)C1c1ccccc1C (stereo not given) | 7.2 | 7.2 | – |

Continued, in another order:

| -Log IC50 [1] | Structure (SMILES) | -Log IC25 [2] | further results |
| --- | --- | --- | --- |
| 7.9 | CCO/C(O)=C1\C(COCCNC)=NC(C)=C(C(=O)OC)C1c1c(F)cccc1Cl (stereo not given) | 7.6 | – |
| 6.4 | CCO/C(O)=C1\C(COCCN2CCC(N(C)C)CC2)=NC(C)=C(C(=O)OC)C1c1ccccc1Cl (stereo not given) | 7.1 | – |
| 8 | CCO/C(O)=C1\C(COCCN2CCN(Cc3ccc(Cl)cc3)CC2)=NC(C)=C(C(=O)OC)C1c1ccccc1Cl (stereo not given) | 7.4 | – |
| 6.9 | CCO/C(O)=C1\C(COCCN(C)C)=NC(C)=C(C(=O)OC)C1c1cccs1 (stereo not given) | 6.6 | – |
| 8 | CCO/C(O)=C1\C(COCCN2CCN(C)CC2)=NC(C)=C(C(=O)OC)C1c1ccccc1Cl (stereo not given) | 7.9 | – |
| 8.5 | CCO/C(O)=C1\C(COCCN)=NC(C)=C(C(=O)OC)C1c1cccc(C(F)(F)F)c1Cl (stereo not given) | 7.3 | Decrease [3]: 81.7%; Decrease [4]: 75.7%; Decrease [5]: 52.6% |
| 8 | CCO/C(O)=C1\C(COCCN(C)C)=NC(C)=C(C(=O)OC)C1c1cccc([N+](=O)[O-])c1 (stereo not given) | 7.1 | – |
| 7.8 | CCO/C(O)=C1\C(COCCN2CCOCC2)=NC(C)=C(C(=O)OC)C1c1ccccc1Cl (stereo not given) | 7.5 | – |
| 7.9 | CCO/C(O)=C1\C(COCCN2CCN(c3ccc(F)cc3)CC2)=NC(C)=C(C(=O)OC)C1c1ccccc1Cl (stereo not given) | 7.3 | – |
| 6.1 | CCO/C(O)=C1\C(COCCN(C)C)=NC(C)=C(C(=O)OC)C1c1ccncc1 (stereo not given) | 6 | – |
| 7.9 | CCO/C(O)=C1\C(COCCN)=NC(C)=C(C(=O)OC)C1c1cccc(Cl)c1 (stereo not given) | 6.6 | – |
| 8.6 | CCO/C(O)=C1\C(COCCCN(C)C)=NC(C)=C(C(=O)OC)C1c1ccccc1Cl (stereo not given) | 8.6 | – |
| 6 | CCO/C(O)=C1\C(COCCN)=NC(C)=C(C(=O)OC)C1c1ccc(Cl)cc1 (stereo not given) | 6 | – |
| 6 | CCO/C(O)=C1\C(COCCN2CCN(CCN(CC)CC)CC2)=NC(C)=C(C(=O)OC)C1c1ccccc1Cl (stereo not given) | 7.1 | – |
| 6.8 | CCO/C(O)=C1\C(COCCN)=NC(C)=C(C(=O)OC)C1c1ccccc1 (stereo not given) | 6.2 | – |
| 7.4 | CCO/C(O)=C1\C(COCCN(C)Cc2ccccc2)=NC(C)=C(C(=O)OC)C1c1ccccc1Cl (stereo not given) | 7.3 | – |
| 8.2 | CCO/C(O)=C1\C(COCCN2CCN(C(C)C)CC2)=NC(C)=C(C(=O)OC)C1c1ccccc1Cl (stereo not given) | 8 | – |
| 7.2 | CCO/C(O)=C1\C(COCCNC)=NC(C)=C(C(=O)OC)C1c1ccccc1OC (stereo not given) | 7.1 | – |
| 7.9 | CCO/C(O)=C1\C(COCCN2CCCC2)=NC(C)=C(C(=O)OC)C1c1ccccc1Cl (stereo not given) | 7.7 | – |
| 8.4 | CCO/C(O)=C1\C(COCCCN2CCN(C)CC2)=NC(C)=C(C(=O)OC)C1c1ccccc1Cl (stereo not given) | 8.2 | – |

Reference: ChEMBL document CHEMBL1123472, “Long-acting dihydropyridine calcium antagonists. 1. 2-Alkoxymethyl derivatives incorporating basic substituents” (J Med Chem, 1986)
